Measured values: ChEMBL document CHEMBL2176913, “Haloarene derivatives of carbamazepine with reduced bioactivation liabilities: 2-monohalo and 2,8-dihalo derivatives” (J Med Chem, 2012)

What was measured:
[1] = system: Hepatocyte; experiment: Drug metabolism in Wistar rat hepatocytes assessed as ratio of O-sulfonate II metabolite level to parent compound level at 50 uM incubated for 6 hrs by HPLC and LC-MS/Ms method; format: ADME, cell-based
Outline: (§1)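 Hepatocytes freshly isolated from male rat liver by two-step collagenase perfusion; only cells with ≥80% viability (trypan blue) were used. Cells at 2 × 10^6 cells/mL were shaken at 37 °C for 6 h with substrate at 50 μM, added in methanol (1% final volume). Reactions were stopped with acetonitrile. Metabolites were identified against authentic standards and by ESI LC–MS. Ratios are metabolite:parent compound.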

[2] = system: Hepatocyte; experiment: Drug metabolism in Wistar rat hepatocytes assessed as ratio of N-glucuronide metabolite level to parent compound level at 50 uM incubated for 6 hrs by HPLC and LC-MS/Ms method; format: ADME, cell-based; outline: as §1
[3] = system: Liver microsomes; experiment: Stability in human liver microsomes assessed as dioxygenated metabolite formation at 50 uM incubated for 60 mins by HPLC and LC-MS/Ms method; format: ADME, Microsome; conditions: 1 h
Outline: (§2)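 Pooled human liver microsomes (150 donors, both sexes), 1 mg/mL protein, with substrate at 50 μM and NADPH at 1 mM. Incubated in 0.1 M potassium phosphate, pH 7.4, for 60 min at 37 °C; controls lacked NADPH. The reaction was stopped with ice-cold acetonitrile, and the supernatant was dried, reconstituted in methanol/water and analysed by HPLC-UV and ESI LC–MS (4000 Qtrap).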

[4] = Drug metabolism in human liver microsomes assessed as compound turnover at 50 uM incubated for 60 mins by HPLC and LC-MS/Ms method; format: ADME, Microsome; conditions: read-out: Drug metabolism; outline: as §2
[5] = system: Hepatocyte; experiment: Drug metabolism in Wistar rat hepatocytes assessed as ratio of epoxide N-glucuronide metabolite level to parent compound level at 50 uM incubated for 6 hrs by HPLC and LC-MS/Ms method; format: ADME, cell-based; outline: as §1
[6] = system: Liver microsomes; experiment: Stability in human liver microsomes assessed as diol formation at 50 uM incubated for 60 mins by HPLC and LC-MS/Ms method; format: ADME, Microsome; conditions: 1 h; outline: as §2
[7] = system: Hepatocyte; experiment: Stability in Wistar rat hepatocytes assessed as 10,11-epoxide N-glucuronide metabolite formation at 1 mM incubated for 6 hrs by HPLC and LC-MS/Ms method; format: ADME, cell-based; conditions: 1000 µM
Outline: (§3)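 Male rat hepatocytes were isolated by collagenase perfusion (≥80% viable) and suspended at 2 × 10^6 cells/mL. They were incubated 6 h at 37 °C with substrate at typically 50–1000 μM, added in methanol (1% final volume); one analogue was tested only at 50 and 200 μM, added in acetonitrile. The reaction was stopped with acetonitrile, and the supernatant was concentrated and analysed by HPLC-UV and ESI LC–MS.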

[8] = system: Hepatocyte; experiment: Stability in Wistar rat hepatocytes assessed as metabolite formation at >200 uM incubated for 6 hrs by HPLC and LC-MS/Ms method; format: ADME, cell-based; outline: as §3
[9] = system: Hepatocyte; experiment: Drug metabolism in Wistar rat hepatocytes assessed as ratio of O-sulfonate I metabolite level to parent compound level at 50 uM incubated for 6 hrs by HPLC and LC-MS/Ms method; format: ADME, cell-based; outline: as §1
[10] = system: Hepatocyte; experiment: Drug metabolism in Wistar rat hepatocytes assessed as GSH adduct formation at 50 uM incubated for 6 hrs by HPLC and LC-MS/Ms method; format: ADME, cell-based; outline: as §1
[11] = system: Liver microsomes; experiment: Drug metabolism in human liver microsomes assessed as 10,11 epoxidation level at 50 uM incubated for 60 mins by HPLC and LC-MS/Ms method; format: ADME, Microsome; conditions: 1 h; outline: as §2
[12] = system: Hepatocyte; experiment: Drug metabolism in Wistar rat hepatocytes assessed as ratio of 10,11-epoxide metabolite level to parent compound level at 50 uM incubated for 6 hrs by HPLC and LC-MS/Ms method; format: ADME, cell-based; outline: as §1
[13] = system: Hepatocyte; experiment: Stability in Wistar rat hepatocytes assessed as 10,11-epoxide N-glucuronide metabolite formation at 200 uM incubated for 6 hrs by HPLC and LC-MS/Ms method; format: ADME, cell-based; outline: as §3
[14] = system: Liver microsomes; experiment: Stability in human liver microsomes assessed as oxidative defluorination at 50 uM incubated for 60 mins by HPLC and LC-MS/Ms method; format: ADME, Microsome; conditions: 1 h; outline: as §2
[15] = system: Hepatocyte; experiment: Stability in Wistar rat hepatocytes assessed as 10,11-epoxide N-glucuronide metabolite formation at 500 uM incubated for 6 hrs by HPLC and LC-MS/Ms method; format: ADME, cell-based; outline: as §3
[16] = system: Hepatocyte; experiment: Stability in Wistar rat hepatocytes assessed as 10,11-epoxide N-glucuronide metabolite formation at 100 uM incubated for 6 hrs by HPLC and LC-MS/Ms method; format: ADME, cell-based; outline: as §3

SMILES | Ratio [1] | Ratio [2] | Stability [3] | metabolised at 1 h, 50 µM [4] [%] | Ratio [5] | Stability [6] | Stability [7] | Stability [8] | Ratio [9] | Drug metabolism [10] | Drug metabolism [11] | Ratio [12] | Stability [1] | Stability [9] | Stability [13] | Stability [14] | Stability [15] | Stability [16]
NC(=O)N1c2ccccc2C=Cc2ccccc21 [CARBAMAZEPINE] | 0.32 | 0.63 | Stable | 1 | 0.24 | Stable | Stable | Stable | 0.08 | Active | Active | 0.52 |  |  |  |  |  | 
NC(=O)N1c2ccccc2C=Cc2cc(F)ccc21 | 0.41 | 0.784 |  |  | 0.15 |  |  | Stable |  |  |  | 0.28 |  | Stable | Stable |  |  | 
NC(=O)N1c2ccc(F)cc2C=Cc2cc(F)ccc21 |  | 0.18 | Stable | 1 | 0.02 | Stable |  | Stable |  |  | Active | 0.07 | Stable | Stable |  | Stable | Stable | 
NC(=O)N1c2ccccc2C=Cc2cc(Br)ccc21 |  |  |  |  |  |  |  |  |  |  |  |  | Stable | Stable |  |  |  | 

Second part, the molecule after the results:

Ratio [1] | Ratio [2] | Stability [3] | metabolised at 1 h, 50 µM [4] [%] | Ratio [5] | Stability [6] | Stability [7] | Stability [8] | Ratio [9] | Drug metabolism [10] | Drug metabolism [11] | Ratio [12] | Stability [1] | Stability [9] | Stability [13] | Stability [14] | Stability [15] | Stability [16] | SMILES
 | 0.22 |  |  | 0.21 |  |  | Stable |  |  |  | 0.14 | Stable | Stable | Stable |  |  |  | NC(=O)N1c2ccc(Cl)cc2C=Cc2cc(Cl)ccc21
 | 2.04 |  |  | 0.11 |  |  | Stable |  |  |  | 0.21 | Stable | Stable |  |  | Stable |  | NC(=O)N1c2ccccc2C=Cc2cc(Cl)ccc21
 | 0.27 |  |  |  |  |  | Stable |  |  |  | 0.19 | Stable | Stable |  |  |  | Stable | NC(=O)N1c2ccc(Br)cc2C=Cc2cc(Br)ccc21
